Measurements taken from the array DNA melting data of Ke et al. (doi:10.1101/2024.01.08.574731).

Legend:
[1] = melting temperature; fluorescence melt of hairpins on a sequencing array, two-state fit, raised by 9.35 °C to match UV melts; conditions: sodium 0.088 M
In short: (§1)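 Hairpins were imaged by Cy3 fluorescence on a sequenced MiSeq flow cell with annealed Cy3 and quencher oligos, in 50 mM Na-HEPES pH 8.0, 25 mM NaCl, in 2.5 °C steps up to 60 °C. Bootstrapped two-state fits of normalised signals gave melting temperature and folding enthalpy. Four replicates were combined by inverse variance, and fitted temperatures were raised by 9.35 °C to match UV melts.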

[2] = folding enthalpy; higher = less favourable; fluorescence melt of hairpins on a sequencing array, two-state fit; conditions: sodium 0.088 M
In short: as §1

Sequence | Tm [1] [°C] | folding enthalpy [2] [kcal/mol]
GATCTAACGCTAGATC ((((((....)))))) | 38.1 | -20.7
GATCTAAGAATAGATC ((((((....)))))) | 34 | -20.4
GATCTAAGTCTAGATC ((((((....)))))) | 37.7 | -25.4
GATCTAAGTTTAGATC ((((((....)))))) | 41.9 | -30
GATCTAATTCTAGATC ((((((....)))))) | 37 | -29.9
GATCTACAACTAGATC ((((((....)))))) | 34.1 | -25.6
GATCTACACTTAGATC ((((((....)))))) | 43.4 | -44.7
GATCTACATGTAGATC ((((((....)))))) | 52.5 | -45.9
GATCTACATTTAGATC ((((((....)))))) | 39 | -35.3
GATCTACCATAGATC ((((((...)))))) | 37.5 | -30.5
GATCTACGACTAGATC ((((((....)))))) | 35 | -32.1
GATCTACGAGTAGATC ((((((....)))))) | 52.3 | -37.8
GATCTACGCATAGATC ((((((....)))))) | 42.7 | -28.5
GATCTACGGCTAGATC ((((((....)))))) | 37.1 | -28.7
GATCTACGGTAGATC ((((((...)))))) | 41.4 | -37.3
GATCTACGTCTAGATC ((((((....)))))) | 40.7 | -20.7
GATCTACGTTTAGATC ((((((....)))))) | 39.1 | -32.4
GATCTACTATTAGATC ((((((....)))))) | 38.6 | -33.1
GATCTACTCTAGATC ((((((...)))))) | 40.6 | -31
GATCTAGAAGTAGATC ((((((....)))))) | 39.9 | -27.6

Sequence | Tm [1] [°C] | folding enthalpy [2] [kcal/mol]
GATCTAGAGATAGATC ((((((....)))))) | 39.1 | -26.2
GATCTAGAGCTAGATC ((((((....)))))) | 39.4 | -29.4
GATCTAGATATAGATC ((((((....)))))) | 46.8 | -34.4
GATCTAGCCGTAGATC ((((((....)))))) | 44.5 | -31.2
GATCTAGCCTTAGATC ((((((....)))))) | 44.4 | -38.6
GATCTAGGATTAGATC ((((((....)))))) | 44.8 | -29.1
GATCTAGGCGTAGATC ((((((....)))))) | 45.4 | -32.4
GATCTAGGTATAGATC ((((((....)))))) | 47.5 | -34.7
GATCTAGGTCTAGATC ((((((....)))))) | 46.2 | -37.1
GATCTAGTCCTAGATC ((((((....)))))) | 47.4 | -31.9
GATCTAGTCTAGATC ((((((...)))))) | 41.1 | -34.2
GATCTAGTTCTAGATC ((((((....)))))) | 46.6 | -34.8
GATCTATACCTAGATC ((((((....)))))) | 43.2 | -34.7
GATCTATACTTAGATC ((((((....)))))) | 45.6 | -46.9
GATCTATAGTAGATC ((((((...)))))) | 38.6 | -22.4
GATCTATATCTAGATC ((((((....)))))) | 36.2 | -27.6
GATCTATCATTAGATC ((((((....)))))) | 42.1 | -28.2
GATCTATCTCTAGATC ((((((....)))))) | 39.6 | -28.3
GATCTATCTGTAGATC ((((((....)))))) | 42.9 | -33.9
GATCTATGACTAGATC ((((((....)))))) | 37.1 | -26.7
